Measured values: ChEMBL document CHEMBL1140706, “A Novel iron-chelating derivative of the neuroprotective peptide NAPVSIPQ shows superior antioxidant and antineurodegenerative capabilities” (J Med Chem, 2008)
pIC50: −log10 of the molar value. Active and inactive are the calls of the source. The rule behind the calls is not given here.

Tests used:
Brain [1] = test: Inhibition of iron/ascorbate-induced lipid peroxidation in Sprague-Dawley rat brain mitochondrial membrane homogenate at 100 uM; type: functional, tissue-based
In short: (§1)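 Crude mitochondrial fraction from brains of male Sprague-Dawley rats (250–300 g). Assay in 25 mM Tris-HCl pH 7.5 with 25 µM ascorbate, 40 µg protein, 1.5 µM FeSO4 and compound (10–750 µM). Shaken 2 h at ambient temperature, then TCA stop and TBA at 95 °C for 30 min. Read at 532 nm, blank subtracted, percent of control. n = 3 in duplicate.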

[2] = Iron chelating activity by ferrozine method; type: functional
In short: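 Competition with ferrozine for Fe(II) in 5% ammonium acetate buffer, pH 6.9. Compound (100–600 µM, duplicate) preincubated 30 min with 15 µM FeSO4, then 60 µM ferrozine added for 1 h at ambient temperature. Absorbance read at 562 nm with blank subtracted. Chelating effect % = [1 − sample/control] × 100. n = 3 in duplicate.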

[3] = Effect on iron-induced hydroxyl radical generation assessed as increase in PBN-OH radical spin adduct concentration at 600 uM; type: functional
In short: (§2)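 Fenton system of 100 µM FeSO4, 200 µM H2O2 and 35 mM PBN spin trap. Compound added 2 min before H2O2. EPR spectrum recorded at room temperature in a quartz flat cell. PBN-OH spin adduct level estimated from peak intensity of the middle field doublet and expressed as percent of control. Mean ± SEM, n = 3.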

Brain [4] = test: Inhibition of iron/ascorbate-induced lipid peroxidation in Sprague-Dawley rat brain mitochondrial membrane homogenate; type: functional, tissue-based; in short: as §1
SH-SY5Y [5] = test: Neuroprotective activity against hydrogen persoxide-induced cell death in human SH-SY5Y cells upto 10 uM by MTT assay; type: ADME, cell-based
In short: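 SH-SY5Y cells seeded at 0.5 × 10^4 per well in MEM/F-12 with 10% FCS and allowed to attach for 24 h. Compound added immediately before 80 µM H2O2, then 24 h at 37 °C. MTT for 2 h, then SDS/HCl lysis for 24 h, read at 570/650 nm. Viability expressed as percent of cells not treated with H2O2. n = 7 over two experiments.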

[6] = Effect on iron-induced hydroxyl radical generation assessed as reduction in EPR signals; type: functional; in short: as §2
[7] = Effect on iron-induced hydroxyl radical generation assessed as reduction in EPR signals relative to control; type: functional; parameters: scale not given: the % may be the effect or the level left; in short: as §2
[8] = Effect on iron-induced hydroxyl radical generation assessed as reduction in EPR signals at 300 uM relative to control; type: functional; parameters: scale not given: the % may be the effect or the level left; in short: as §2
SH-SY5Y [9] = test: Neuroprotective activity against hydrogen persoxide-induced cell death in human SH-SY5Y cells assessed as cell viability at 1 uM by MTT assay relative to control; type: cell-based; conditions: read-out: Activity
In short: (§3)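 SH-SY5Y cells grown in 1:1 Eagle MEM/Ham's F-12 with 10% FCS, 37 °C, 5% CO2; seeded 0.5 × 10^4 cells/well, attached 24 h. Compounds or vehicle added just before 80 µM H2O2. After 24 h at 37 °C, MTT added for 2 h, then SDS/HCl for a further 24 h; absorbance read at 570/650 nm. Viability expressed as percent of cells not treated with H2O2.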

Brain [10] = test: Inhibition of iron/ascorbate-induced lipid peroxidation in Sprague-Dawley rat brain mitochondrial membrane homogenate at 15 uM; type: functional, tissue-based; in short: as §1
SH-SY5Y [11] = test: Neuroprotective activity against hydrogen persoxide-induced cell death in human SH-SY5Y cells assessed as cell viability at 10 uM by MTT assay relative to control; type: cell-based; conditions: read-out: Activity; in short: as §3

| Structure (SMILES) | Activity (Brain [1]) | pIC50 [2] | Activity [3] | pIC50 (Brain [4]) | Activity (SH-SY5Y [5]) | pIC50 [6] | Activity [7] | Activity ([8]; 600 uM, in the assay text read “at 600 uM” for “at 300 uM”) | viability at 1 µM (SH-SY5Y [9]) | Activity (Brain [10]) | viability at 10 µM (SH-SY5Y [11]) | Activity ([8]; 300 uM) |
| --- | --- | --- | --- | --- | --- | --- | --- | --- | --- | --- | --- | --- |
| CC[C@H](C)[C@H](NC(=O)[C@H](CO)NC(=O)[C@@H](NC(=O)[C@@H]1CCCN1C(=O)[C@H](C)NC(=O)[C@@H](N)CC(N)=O)C(C)C)C(=O)N1CCC[C@H]1C(=O)N[C@@H](CCC(N)=O)C(=O)NO | inactive | 3.44 | inactive | – | – | – | – | – | – | – | – | – |
| CC[C@H](C)[C@H](NC(=O)[C@H](CO)NC(=O)[C@@H](NC(=O)[C@@H]1CCCN1C(=O)[C@H](C)NC(=O)[C@@H](N)CC(=O)NO)C(C)C)C(=O)N1CCC[C@H]1C(=O)N[C@@H](CCC(N)=O)C(=O)NO | inactive | 3.77 | – | 3.47 | Non-toxic | 3.82 | 28% | 28% | – | – | – | – |
| CC(=O)N(O)CCCCCNC(=O)CCC(=O)N(O)CCCCCNC(=O)CCC(=O)N(O)CCCCCN [DEFEROXAMINE] | – | 5.00 | – | – | – | – | – | – | 76% | Active | 76% | 12% |
| CC[C@H](C)[C@H](NC(=O)[C@H](CO)NC(=O)[C@@H](NC(=O)[C@@H]1CCCN1C(=O)[C@H](C)NC(=O)[C@@H](N)CC(=O)NO)C(C)C)C(=O)N1CCC[C@H]1C(=O)N[C@@H](CCC(N)=O)C(=O)O | inactive | 3.44 | inactive | – | – | – | – | – | – | – | – | – |
